Data as given in PubChem BioAssay AID493160 (Sanford-Burnham Center for Chemical Genomics, 2011).
In all, about 340,000 compounds went through this assay and about 540 (0.16%) were called active. The list comes from a sample in which actives are over-represented; it also holds similar structures and randomly drawn compounds. A number with no mark means an inactive call.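 How the source made its calls: active means inhibition above about 35% when tested at 20 µM (limit read from the data); inactive means the rest.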

The compounds below were run against Hexokinase HKDC1 (Homo sapiens) (UniProt Q2TB90) (assay: HKDC1 hexokinase inhibitors, primary screen, biochemical, fluorescence, uHTS (AID 493160;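 further: plate controls were DMSO wells with enzyme for no effect and DMSO wells lacking enzyme for full effect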)). Details: recombinant HKDC1, G6PDH/diaphorase resazurin coupled fluorescence; at 20 µM; active compounds read high.
Chain of Hexokinase HKDC1 (Homo sapiens) (Q2TB90 whole entry, looked up): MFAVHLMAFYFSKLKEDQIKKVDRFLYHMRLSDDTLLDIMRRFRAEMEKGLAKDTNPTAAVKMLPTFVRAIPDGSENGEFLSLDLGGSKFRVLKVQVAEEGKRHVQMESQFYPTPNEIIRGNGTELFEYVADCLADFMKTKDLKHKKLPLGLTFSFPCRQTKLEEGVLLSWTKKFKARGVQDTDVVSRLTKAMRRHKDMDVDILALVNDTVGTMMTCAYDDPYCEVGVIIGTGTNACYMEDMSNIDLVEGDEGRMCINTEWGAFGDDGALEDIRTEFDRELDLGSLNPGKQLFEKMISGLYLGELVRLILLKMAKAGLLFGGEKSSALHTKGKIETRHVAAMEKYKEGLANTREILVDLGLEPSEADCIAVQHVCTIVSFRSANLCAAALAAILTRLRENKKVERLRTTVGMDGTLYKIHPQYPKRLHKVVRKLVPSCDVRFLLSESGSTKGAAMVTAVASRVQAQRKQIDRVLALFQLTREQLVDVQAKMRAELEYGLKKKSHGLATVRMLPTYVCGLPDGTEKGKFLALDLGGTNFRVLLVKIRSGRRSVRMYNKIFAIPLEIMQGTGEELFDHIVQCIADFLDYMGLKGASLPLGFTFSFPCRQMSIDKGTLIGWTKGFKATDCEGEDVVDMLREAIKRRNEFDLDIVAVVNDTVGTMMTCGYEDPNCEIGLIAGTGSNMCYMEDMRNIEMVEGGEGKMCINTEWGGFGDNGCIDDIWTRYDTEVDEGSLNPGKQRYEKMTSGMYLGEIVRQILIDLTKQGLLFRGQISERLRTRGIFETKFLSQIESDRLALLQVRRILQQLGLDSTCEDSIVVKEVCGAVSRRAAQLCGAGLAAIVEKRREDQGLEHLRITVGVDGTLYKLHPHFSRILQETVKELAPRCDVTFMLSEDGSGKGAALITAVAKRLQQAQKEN
Procedure, shortened: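 Test system: HK5 enzyme. Quantity: 5 µg/mL HK5 final. Reagent: glucose and ATP substrates. Schedule: 90 min reaction incubation at room temperature, dark. Technique: resazurin-to-resorufin fluorescence via G6PDH and diaphorase coupling, 525/613 nm. Control set: DMSO wells with and without enzyme mix.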
`C=CC[C@@H](CC(=O)N[C@@H](CO)Cc1ccccc1)C(=O)N[C@H](COC(=O)[C@H](CC=C)CC(=O)OC(C)(C)C)Cc1ccccc1` gave an inhibition of -4.61%.
With `CCN(CC(=O)Nc1ccc2c(c1)OCO2)S(=O)(=O)c1ccccc1` the inhibition was -0.97%.
Work on `O=C(COc1ccccc1)Nc1cc2c3c(c1)CC(=O)N3CCC2` yielded an inhibition of -4.21%.
For `CCOC(=O)CSc1nc2ccc(C)cc2n2cnnc12`, the inhibition was 53% (active).
For `CCOC(=O)C(C)n1cnc2scc(-c3ccc(C)c(C)c3)c2c1=O` (centres undefined), the inhibition was -0.93%.
Work on `COc1ccc(O)c(C(=O)c2cnc3onc(C(C)C)c3c2)c1` yielded an inhibition of -4.62%.
`COc1ccc(C(=O)COC(=O)Cn2cnc3c2c(=O)n(C)c(=O)n3C)c(OC)c1` showed an inhibition of -0.76%.
For `O=C(Nc1cc(S(=O)(=O)N2CCOCC2)ccc1Cl)c1cc(=O)c2ccccc2o1`, the inhibition was 12.4%.
Compound `CC1CCN(S(=O)(=O)c2ccc(S(=O)(=O)NCc3cccnc3)cc2)CC1` has an inhibition of -6.19%.
`CCCCN1C(=O)CCC(C(=O)O)C1c1ccc(OC)cc1` (centres undefined) showed an inhibition of 7.8%.
For `CCOc1ccc(N2C(=O)CN(c3cccc4ccccc34)C2=S)cc1`, the inhibition was -10.4%.
`CCCCc1nc(SCC(=O)Nc2nnc(C(C)C)s2)n[nH]1` gave an inhibition of -4.74%.
`NS(=O)(=O)c1ccc(CCNC(=O)c2nc(CS(=O)(=O)c3ccc(Cl)cc3)no2)cc1` gave an inhibition of 4.98%.
For `CC(C)(C)c1cc(CN2CCN(CCC#N)CC2)cc(C(C)(C)C)c1O`, the inhibition was 3.39%.
In the case of `Cn1c2ccccc2c2cc(/C=C(\NC(=O)c3ccccc3)C(=O)NCC(=O)O)ccc21`, the inhibition is reported as -5.19%.
In the case of `COc1ccc(CCN2CNc3c(c(=O)n(C)c(=O)n3C)C2)cc1OC`, the inhibition is reported as 6.26%.
`CCC(C)CN1CCC(CO)(Cc2ccccc2Cl)CC1` (centres undefined) was tested, and the inhibition was -10.2%.
In the case of `Cc1ccc(OS(=O)Nc2cccc3nccnc23)cc1` (centres undefined), the inhibition is reported as 6.4%.
`CCOc1cc(NC(=S)NCCCN(C)C)c(OCC)cc1NC(=O)C1CC1` gave an inhibition of -8.33%.
With `COc1ccc(NC(=O)CCC(=O)Nc2cc(OC)c(NC(=O)c3ccco3)cc2OC)c(OC)c1` the inhibition was 1.97%.
`COC(=O)c1cc(OC)ccc1-c1ccc(OC)cc1` gave an inhibition of 6.2%.
`Cc1cc(-c2n[nH]c(=S)n2/N=C/C(Br)=C/c2ccccc2)n[nH]1` gave an inhibition of 29.1%.
Work on `CC(=O)N1CSCC1C(=O)O` (centres undefined) yielded an inhibition of -1.3%.
For `O=C(C1CCN(S(=O)(=O)c2cnc[nH]2)CC1)N1CCN(Cc2ccc3c(c2)OCO3)CC1`, the inhibition was 0.71%.
`COc1ccccc1CNS(=O)(=O)c1ccc(C)cc1` gave an inhibition of -4.09%.
In the case of `O=C(CNC(=O)c1cc(=O)[nH]c2ccccc12)Nc1ccc(F)c(F)c1`, the inhibition is reported as -8.3%.
`CC(C)(C)OC(=O)N(Cc1ccccc1)Cc1ccc(OCc2cccc(NC(=O)c3ccccc3)c2)cc1` showed an inhibition of -0.76%.
`CCCc1nc2oc3c(=O)[nH]cnc3c2c2c1COC(C)(C)C2` showed an inhibition of 27.4%.
With `CC1(C)OC(=O)C(=CSc2ccc(C(C)(C)C)cc2)C(=O)O1` the inhibition was -2.23%.
For `O=C1C(Cl)=C(Oc2ccccc2)C(=O)c2ccccc21`, the inhibition was 65.2% (active).
In the case of `Nc1ccc2nc3c(=O)[nH]c(=S)[nH]c3nc2c1`, the inhibition is reported as 69.9% (active).
For `CC(=O)N(C1=C(Cl)C(=O)c2ccccc2C1=O)c1ccc(C(=O)O)cc1`, the inhibition was 52.2% (active).
Compound `CC(=O)Nc1ccc(S(=O)(=O)N(CCc2ccccc2)CC(=O)N/N=C/c2ccc(C(=O)O)cc2)cc1` has an inhibition of -2.7%.
`Cc1cc(C)n(CCNC(=O)CC2C(=O)NCCN2Cc2ccc(C)o2)n1` (centres undefined) gave an inhibition of -9.7%.
`CCCc1nc2oc3c(OCC)ncnc3c2c2c1COC(C)(C)C2` was tested, and the inhibition was 37.7% (active).
For `CCn1cc(C(=O)N2CCN(Cc3ccc4c(c3)OCO4)CC2)c2cc(OC)c(OC)cc2c1=O`, the inhibition was -2.84%.
In the case of `CCN(C[C@H]1N[C@@](Cc2ccccc2)(C(=O)OC)[C@H]2C(=O)N(Cc3ccccc3)C(=O)[C@@H]12)C(=O)c1ccc(C)cc1`, the inhibition is reported as -6.61%.
`CC(=O)N1CC(=O)N(CC(=O)Nc2ccc(Br)cc2)C1=S` was tested, and the inhibition was -1.64%.
With `CCC1SC2=NCCN2C1(O)c1ccc(Cl)cc1` (centres undefined) the inhibition was 10.4%.
`O=C(NC(=O)c1ccccc1)Nc1ccccc1O` showed an inhibition of 2.6%.
Work on `CC1CN(C2CCN(C(=O)COc3ccccc3)CC2)CC(C)O1` (centres undefined) yielded an inhibition of 1.62%.
With `CCOC(=O)c1ccc(NC(=O)c2nc[nH]c2C(=O)N[C@@H](CCCCNC(=O)OC(C)(C)C)C(=O)OC(C)(C)C)cc1` the inhibition was 3.03%.
`O=c1oc2ccccc2c(=O)c2ccccc12` was tested, and the inhibition was -8.91%.
`O=C1C(=O)N(CCCN2CCOCC2)C(c2ccc([N+](=O)[O-])cc2)/C1=C(\O)c1ccc2c(c1)OCCO2` (centres undefined) was tested, and the inhibition was -4.72%.
For `Cc1cc(Cl)ccc1NC(=S)N1CCC(C(N)=O)(N2CCCCC2)CC1`, the inhibition was -7.07%.
With `O=C(NC1=CC(=O)c2ccccc2C1=O)c1ccccc1` the inhibition was 54.1% (active).
In the case of `O=C(c1cccnc1)N(c1cc2sc(=O)oc2c2ccccc12)S(=O)(=O)c1ccccc1`, the inhibition is reported as 38.2% (active).
In the case of `COc1ccc(S(=O)(=O)N2CCCC2CNC(=O)C(=O)NC2CC2)cc1` (centres undefined), the inhibition is reported as 0.83%.
With `O=[N+]([O-])c1ccc(N2CCN(c3ccc(F)cc3)CC2)cn1` the inhibition was 3.5%.
`CC1CN(C2CCCCC2)c2nc3c(c(=O)n(C)c(=O)n3C)n2C1` (centres undefined) showed an inhibition of 3.52%.
In the case of `COc1ccccc1N(C(=O)Cn1nnc2ccccc21)C(C(=O)NCc1ccco1)c1ccc(C)o1` (centres undefined), the inhibition is reported as -6.23%.
For `COc1ccc(N(CC(=O)N/N=C/c2cccs2)S(=O)(=O)c2ccc(OC)c(OC)c2)cc1`, the inhibition was -10.3%.
`O=C(c1cccnc1)N(Cc1ccccc1)C(=O)c1cccnc1` showed an inhibition of -5.95%.
For `CCn1cc(C(=O)NCc2ccc3c(c2)OCO3)c2cc(OC)c(OC)cc2c1=O`, the inhibition was 37.8% (active).
`Cc1cc(C)c2oc(C(=O)Nc3ccc(S(=O)(=O)Nc4nccc(C)n4)cc3)cc(=O)c2c1` showed an inhibition of 0.48%.
With `O=C(NCC1CCCO1)c1ccc(S(=O)(=O)Nc2ccc(F)cc2)cc1` (centres undefined) the inhibition was 0.46%.
`O=C(Cn1c2[n+](c3ccc(C(F)(F)F)cc31)CCCCC2)Nc1c(F)cccc1F` gave an inhibition of 1.03%.
For `CC(C)(C)NC(=O)CSc1nnc(NC(=O)CCc2ccccc2)s1`, the inhibition was -2.99%.
`O=C1Nc2cc(C(=O)N3CCC(N4CCCCC4)CC3)ccc2S/C1=C\c1ccccc1` was tested, and the inhibition was -1.91%.
With `COc1cc(CO)ccc1OCC(=O)Nc1cccc2ccccc12` the inhibition was -1.93%.
With `CN(C)c1ccc(C(=S)N2CCN(C(=S)Nc3ccc(Cl)cc3)CC2)cc1` the inhibition was 7.9%.
For `C=CCN(Cc1nc(-c2cc(OC)c3c(c2)OCO3)oc1C)C1CCS(=O)(=O)C1` (centres undefined), the inhibition was -3.24%.
Work on `Cc1cc(Cl)c2oc(C(=O)N3CCC(O)(c4ccccc4)CC3)c(C)c2c1` yielded an inhibition of -1.23%.
For `O=C(/C=C(O)/C=C/c1ccc(O)cc1)/C=C/c1ccc(O)cc1`, the inhibition was 5.34%.
With `CN1CCN(c2ccccc2NC(=O)COc2ccc(C3CCCCC3)cc2)CC1` the inhibition was -0.75%.
`Nc1c(NCCc2ccccc2)c2ccccc2oc1=O` showed an inhibition of -1.28%.
In the case of `COc1ccc(CCNc2nc3ccc(C)cc3n3cnnc23)cc1OC`, the inhibition is reported as 8.2%.
With `O=C(Nc1ccc(S(=O)(=O)Nc2ncccn2)cc1)c1cncc(Br)c1` the inhibition was -5.17%.
With `CC(=O)N(CC1CCCO1)C1(C(=O)NC2CCCC2)CCCCC1` (centres undefined) the inhibition was 2.48%.
For `Cc1noc(/C=C/c2ccco2)c1S(=O)(=O)N1CCC(C(=O)Nc2ccc(Cl)cn2)CC1`, the inhibition was -6%.
Compound `CCOC(=O)C1CCN(C(=O)CC2C(=O)N(Cc3ccccc3)C(C)c3nc4ccccc4n32)CC1` (centres undefined) has an inhibition of -7.65%.
`COc1ccc(CCNC(=O)C(Sc2ccccn2)c2ccccc2)cc1OC` (centres undefined) was tested, and the inhibition was -5.11%.
`CC(NC(=O)c1ccccc1)C(=O)Nc1ccccc1` (centres undefined) gave an inhibition of -6.92%.
For `O=C1C(=O)N(CC2COc3ccccc3O2)c2ccccc21` (centres undefined), the inhibition was 19.1%.
`S=C(Nc1cccc(Br)c1)N1CCn2cccc2C1c1cccnc1` (centres undefined) showed an inhibition of 4.07%.
`C=CCNC(=O)c1cc2nc(C3CC3)cc(C(F)F)n2n1` was tested, and the inhibition was 14%.
In the case of `O=C1N[C@@H](Cc2ccccc2)C(=O)N2[C@H]1C[C@]1(Br)c3ccccc3N(S(=O)(=O)c3ccccc3)[C@H]21`, the inhibition is reported as 8.21%.
`O=C(Cc1ccc(NC(=O)C2CCCN(C(=O)C3CCCCC3)C2)cc1)Nc1cccc(C(=O)N2CCCCC2)c1` (centres undefined) was tested, and the inhibition was -3.33%.
In the case of `CC12CN(NC(=O)c3ccc(Cl)cc3)C3(C#N)CC1CCC23C` (centres undefined), the inhibition is reported as -3.27%.
With `CC1CCCC(NC(=O)COC(=O)[C@@H]2CC(O)CN2S(=O)(=O)c2ccc3c(c2)OCCO3)C1C` (some centres undefined) the inhibition was -2.96%.
In the case of `CCC(C)NC(=O)c1cc(Cl)ccc1OC` (centres undefined), the inhibition is reported as -12.3%.
Work on `COc1ccc2c(c1)C(SCC(=O)NCc1ccccc1)CC(C)(C)O2` (centres undefined) yielded an inhibition of 3.48%.
In the case of `COc1ccc(C(CCN(Cc2ccc(OC)c(OC)c2)C(=O)CCl)c2ccccc2)cc1` (centres undefined), the inhibition is reported as 35.4% (active).
Compound `CCN(CC)C(=O)C(=O)c1cn(CC(=O)NCc2ccc3c(c2)OCO3)c2ccccc12` has an inhibition of -5.09%.
With `CC(C)CCSc1ncnc2c1oc1nc3c(cc12)COC(C)(C)C3` the inhibition was 1.9%.
`CCN(CC)C(=O)CSc1nc2ccccc2n1CC(=O)N1CCN(c2ccccc2OC)CC1` was tested, and the inhibition was -2.34%.
With `CCc1cc(CNC(=O)CC2C(=O)NCCN2CC2CCCCC2)on1` (centres undefined) the inhibition was -15.1%.
`Cc1cc(C)n2nc(C(=O)OCC(=O)N(C)CC(=O)Nc3ccc(F)cc3)nc2n1` showed an inhibition of -5.6%.
`O=c1[nH]n2c(-c3ccccc3)nc(O)c2c2ccccc12` gave an inhibition of -18.8%.
